Reference: ChEMBL document CHEMBL1641413, “Identification of 3-sulfonylindazole derivatives as potent and selective 5-HT(6) antagonists” (Bioorg Med Chem, 2011)
Calls of active or inactive are those of the source. No cut-off for these calls is given here.

Tests used:
[1] = biological target: T1, 5-hydroxytryptamine receptor 6 (Homo sapiens, UniProt P50406); experiment: Displacement of [3H]-LSD from cloned human 5-HT6 receptor expressed in human HeLa cells; type: cell-based
Method in brief: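 Radioligand displacement of [³H]-LSD from cloned human 5-HT6 receptors stably expressed in HeLa cells; compounds tested as HCl salts; Ki values determined in triplicate.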

[2] = biological target: T1, 5-hydroxytryptamine receptor 6; experiment: Antagonist activity at cloned human 5-HT6 receptor expressed in human HeLa cells assessed as inhibition of 5HT-induced cyclic AMP formation; type: functional, cell-based
[3] = biological target: T2, 5-hydroxytryptamine receptor 1A (Homo sapiens, UniProt P08908); experiment: Binding affinity to 5-HT1A receptor
T2 sequence (P08908 whole entry): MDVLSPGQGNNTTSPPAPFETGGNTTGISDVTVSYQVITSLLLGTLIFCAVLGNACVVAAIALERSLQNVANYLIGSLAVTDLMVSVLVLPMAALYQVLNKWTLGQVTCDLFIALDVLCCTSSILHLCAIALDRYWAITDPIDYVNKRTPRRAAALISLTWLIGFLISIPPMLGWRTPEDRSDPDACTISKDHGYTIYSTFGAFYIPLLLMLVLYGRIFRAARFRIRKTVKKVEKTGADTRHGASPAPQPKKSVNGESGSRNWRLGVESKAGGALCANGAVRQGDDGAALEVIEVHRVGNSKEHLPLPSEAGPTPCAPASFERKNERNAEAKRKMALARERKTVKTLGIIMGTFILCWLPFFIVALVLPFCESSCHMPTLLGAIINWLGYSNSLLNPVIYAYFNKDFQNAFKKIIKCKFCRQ

[4] = biological target: 5-hydroxytryptamine receptor 1B (Homo sapiens, UniProt P28222); experiment: Binding affinity to 5-HT1B receptor
5-hydroxytryptamine receptor 1B, sequence (P28222 whole entry): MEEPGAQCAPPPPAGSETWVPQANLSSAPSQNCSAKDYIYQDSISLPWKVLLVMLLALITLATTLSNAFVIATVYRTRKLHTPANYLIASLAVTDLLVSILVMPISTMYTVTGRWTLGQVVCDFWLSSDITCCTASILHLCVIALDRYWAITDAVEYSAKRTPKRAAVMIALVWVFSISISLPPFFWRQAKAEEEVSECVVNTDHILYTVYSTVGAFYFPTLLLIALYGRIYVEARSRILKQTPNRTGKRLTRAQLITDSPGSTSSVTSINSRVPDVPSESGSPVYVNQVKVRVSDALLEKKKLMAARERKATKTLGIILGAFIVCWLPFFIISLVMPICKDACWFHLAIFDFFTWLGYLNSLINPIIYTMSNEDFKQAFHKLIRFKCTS

[5] = biological target: 5-hydroxytryptamine receptor 1D (Homo sapiens, UniProt P28221); experiment: Binding affinity to 5-HT1D receptor
5-hydroxytryptamine receptor 1D, sequence (P28221 whole entry): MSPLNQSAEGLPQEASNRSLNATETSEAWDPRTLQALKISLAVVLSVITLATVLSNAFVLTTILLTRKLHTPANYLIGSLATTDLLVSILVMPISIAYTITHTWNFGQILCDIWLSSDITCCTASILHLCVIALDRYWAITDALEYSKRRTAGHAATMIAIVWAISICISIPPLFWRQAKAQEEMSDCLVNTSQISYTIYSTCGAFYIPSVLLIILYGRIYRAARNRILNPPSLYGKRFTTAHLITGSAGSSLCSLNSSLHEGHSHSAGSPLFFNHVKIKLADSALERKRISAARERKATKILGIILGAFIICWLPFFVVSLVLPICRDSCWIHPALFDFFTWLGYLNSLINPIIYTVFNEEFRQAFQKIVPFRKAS

[6] = biological target: T3, 5-hydroxytryptamine receptor 2B (Homo sapiens, UniProt P41595); experiment: Binding affinity to 5-HT2B receptor
T3 sequence (P41595 whole entry): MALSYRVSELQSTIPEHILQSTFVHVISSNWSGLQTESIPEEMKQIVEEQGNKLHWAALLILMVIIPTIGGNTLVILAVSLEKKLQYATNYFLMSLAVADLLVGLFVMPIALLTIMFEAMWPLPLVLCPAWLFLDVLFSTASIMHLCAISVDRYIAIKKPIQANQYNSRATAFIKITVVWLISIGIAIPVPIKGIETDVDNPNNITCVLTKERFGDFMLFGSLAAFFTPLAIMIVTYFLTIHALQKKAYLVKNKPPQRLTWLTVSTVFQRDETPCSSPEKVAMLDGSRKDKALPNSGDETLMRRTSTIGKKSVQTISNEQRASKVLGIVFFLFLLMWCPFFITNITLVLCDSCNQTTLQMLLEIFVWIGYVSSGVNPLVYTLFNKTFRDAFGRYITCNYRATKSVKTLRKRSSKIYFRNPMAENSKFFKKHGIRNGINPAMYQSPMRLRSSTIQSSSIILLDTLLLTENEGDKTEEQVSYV

[7] = biological target: T4, 5-hydroxytryptamine receptor 2C (Homo sapiens, UniProt P28335); experiment: Binding affinity to 5-HT2C receptor
T4 sequence (P28335 whole entry): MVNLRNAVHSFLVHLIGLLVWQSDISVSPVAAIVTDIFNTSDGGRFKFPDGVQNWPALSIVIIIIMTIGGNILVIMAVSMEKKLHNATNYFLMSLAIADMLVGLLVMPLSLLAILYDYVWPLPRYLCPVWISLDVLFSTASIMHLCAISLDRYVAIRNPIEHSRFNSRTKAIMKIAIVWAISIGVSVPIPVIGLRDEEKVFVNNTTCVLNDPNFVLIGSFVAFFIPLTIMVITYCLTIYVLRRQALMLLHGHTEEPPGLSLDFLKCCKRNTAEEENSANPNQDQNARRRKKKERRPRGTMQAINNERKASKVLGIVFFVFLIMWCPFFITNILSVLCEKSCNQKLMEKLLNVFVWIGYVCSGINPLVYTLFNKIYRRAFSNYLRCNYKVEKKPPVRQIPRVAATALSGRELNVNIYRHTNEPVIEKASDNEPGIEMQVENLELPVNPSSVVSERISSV

[8] = biological target: 5-hydroxytryptamine receptor 7 (Homo sapiens, UniProt P34969); experiment: Binding affinity to 5-HT7 receptor
5-hydroxytryptamine receptor 7, sequence (P34969 whole entry): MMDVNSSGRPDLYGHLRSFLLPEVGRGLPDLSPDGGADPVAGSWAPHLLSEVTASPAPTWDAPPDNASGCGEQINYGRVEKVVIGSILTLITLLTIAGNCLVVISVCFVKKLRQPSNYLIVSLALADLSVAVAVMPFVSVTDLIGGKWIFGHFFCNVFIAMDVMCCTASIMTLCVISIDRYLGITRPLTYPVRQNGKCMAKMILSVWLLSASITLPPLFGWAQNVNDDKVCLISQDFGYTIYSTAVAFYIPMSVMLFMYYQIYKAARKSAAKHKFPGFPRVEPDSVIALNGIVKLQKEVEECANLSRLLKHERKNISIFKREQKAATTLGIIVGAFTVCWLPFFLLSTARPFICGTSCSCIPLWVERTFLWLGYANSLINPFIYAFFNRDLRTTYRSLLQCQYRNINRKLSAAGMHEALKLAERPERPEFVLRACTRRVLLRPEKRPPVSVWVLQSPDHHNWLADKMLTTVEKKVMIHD

[9] = biological target: T5, Alpha-2A adrenergic receptor (Homo sapiens, UniProt P08913); experiment: Binding affinity to adrenergic alpha2A receptor
T5 sequence (P08913 whole entry): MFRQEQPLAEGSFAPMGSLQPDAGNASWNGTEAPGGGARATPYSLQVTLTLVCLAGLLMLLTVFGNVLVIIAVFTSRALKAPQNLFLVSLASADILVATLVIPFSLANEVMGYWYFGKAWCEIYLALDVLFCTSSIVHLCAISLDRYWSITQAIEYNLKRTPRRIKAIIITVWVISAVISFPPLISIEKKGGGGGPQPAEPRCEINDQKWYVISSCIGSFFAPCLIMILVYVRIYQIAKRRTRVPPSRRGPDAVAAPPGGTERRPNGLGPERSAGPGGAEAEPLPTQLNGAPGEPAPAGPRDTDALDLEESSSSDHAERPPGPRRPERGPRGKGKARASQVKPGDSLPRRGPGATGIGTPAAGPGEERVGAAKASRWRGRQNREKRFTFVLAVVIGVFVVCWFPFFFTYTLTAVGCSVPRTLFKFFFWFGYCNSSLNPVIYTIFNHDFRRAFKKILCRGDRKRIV

[10] = biological target: D(2) dopamine receptor (Homo sapiens, UniProt P14416); experiment: Binding affinity to dopamine D2 receptor
D(2) dopamine receptor, sequence (P14416 whole entry): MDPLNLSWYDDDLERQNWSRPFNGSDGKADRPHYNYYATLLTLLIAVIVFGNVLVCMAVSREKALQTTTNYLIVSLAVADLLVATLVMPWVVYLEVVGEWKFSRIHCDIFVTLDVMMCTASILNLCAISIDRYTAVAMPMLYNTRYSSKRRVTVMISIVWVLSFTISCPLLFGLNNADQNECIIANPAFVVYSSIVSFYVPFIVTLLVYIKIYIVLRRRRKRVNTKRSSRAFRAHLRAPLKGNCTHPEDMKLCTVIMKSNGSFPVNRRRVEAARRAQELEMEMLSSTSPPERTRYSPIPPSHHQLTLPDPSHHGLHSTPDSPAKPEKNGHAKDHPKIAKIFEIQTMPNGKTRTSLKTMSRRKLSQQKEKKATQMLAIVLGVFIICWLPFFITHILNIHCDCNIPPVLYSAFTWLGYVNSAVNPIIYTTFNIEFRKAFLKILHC

[11] = biological target: T3, 5-hydroxytryptamine receptor 2B; experiment: Agonist activity at 5-HT2B receptor at 0.1 nM to 10 uM by FLIPR assay; type: functional
[12] = Solubility of the compound in water; type: physicochemical
[13] = Half life in rat microsomes; type: ADME, Microsome
[14] = Half life in human microsomes; type: ADME, Microsome
[15] = Binding affinity to P-glycoprotein
[16] = % bound in plasma; type: ADME, cell-free; details: read-out: PPB
[17] = tested on: Rattus norvegicus; experiment: Cognitive enhancing effect in rat assessed as inhibition of scopolamine-induced memory deficit at 10 mg/kg, po by novel object recognition test; type: functional, organism-based; parameters: dose 10 mg/kg
Method in brief: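 Rats given compound orally at 10 mg/kg; scopolamine-induced memory deficit assessed in a novel object recognition assay.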

T1 sequence (P50406 whole entry): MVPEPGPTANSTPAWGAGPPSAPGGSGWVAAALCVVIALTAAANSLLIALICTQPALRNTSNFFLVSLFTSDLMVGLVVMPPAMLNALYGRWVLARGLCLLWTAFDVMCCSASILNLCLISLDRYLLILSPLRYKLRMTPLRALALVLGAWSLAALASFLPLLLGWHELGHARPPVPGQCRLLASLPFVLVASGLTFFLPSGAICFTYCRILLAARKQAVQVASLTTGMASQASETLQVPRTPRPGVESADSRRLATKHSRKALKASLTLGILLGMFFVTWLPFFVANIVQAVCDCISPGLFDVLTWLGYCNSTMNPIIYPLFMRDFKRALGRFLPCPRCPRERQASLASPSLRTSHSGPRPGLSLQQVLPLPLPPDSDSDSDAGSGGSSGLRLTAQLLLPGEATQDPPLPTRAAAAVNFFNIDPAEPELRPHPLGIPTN

Ki [1] | IC50 [2] | Ki [3] | Ki [4] | Ki [5] | Ki [6] | Ki [7] | Ki [8] | Ki [9] | Ki [10] | Activity [11] | solubility [12] | half-life [13] | half-life [14] | Activity [15] | fraction unbound [16] | SMILES | inhibition [17]
1 nM | 12 nM | 455 nM | 1660 nM | 410 nM | 155 nM | 2430 nM | 3220 nM | > 5000 nM | > 5000 nM | inactive | > 100 µg/mL | > 30 min | > 30 min | inactive | > 0.2 | Cl.O=S(=O)(c1cccc(Cl)c1)c1n[nH]c2ccc(NC3CCNCC3)cc12 | 
1.1 nM | 8.2 nM | 3010 nM | > 5000 nM | 1340 nM | 33 nM | > 5000 nM | > 5000 nM | > 5000 nM | > 5000 nM | inactive | > 100 µg/mL | > 30 min | > 30 min | inactive | > 0.2 | Cl.O=C(Nc1ccc2[nH]nc(S(=O)(=O)c3cccc4ccccc34)c2c1)C1CCNCC1 | Active
0.7 nM | 15 nM | > 5000 nM | > 5000 nM | > 5000 nM | 675 nM | > 5000 nM | 3970 nM | > 5000 nM | > 5000 nM | inactive | > 100 µg/mL | > 30 min | > 30 min | inactive | > 0.2 | Cl.O=S(=O)(c1cccc2ccccc12)c1n[nH]c2ccc(NC3CCNCC3)cc12 | Active
